From article PMC10693930 (Biochemistry, 2023)
Changes are numbered by the printed parent chain. Numbers in names are those of the source.

Assays:
[1] = molecular target: T1, WT SaPC (Staphylococcus aureus, UniProt A0A0H3JRU9); assay: Pyruvate carboxylation assay; type: biochemical; conditions: for increase of apparent Ka in the presence of L-aspartate: 20 mM L-aspartate vs none; for ratio (Ka CoA / Ka acetyl-CoA): discrimination of acetyl-CoA over CoA
[2] = molecular target: T1, WT SaPC; assay: Pyruvate carboxylation inhibition assay with CT domain inhibitors; type: biochemical; conditions: SaPC; CT domain inhibitors
Method in brief: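 WT SaPC (5 μg/mL) was pre-incubated with inhibitor and acetyl-CoA, and the reaction was started with 10× substrate mix (final 25 mM NaHCO3, 2.5 mM ATP, 12 mM pyruvate). MDH-coupled (10 U/mL MDH, 0.12 mM NADH); change in A340 monitored. Inhibitor 0–1 mM or 0–50 mM by compound. MDH-only controls. Triplicate; SD of three trials.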

[3] = molecular target: T2, E418A SaPC (Staphylococcus aureus, UniProt A0A0H3JRU9, E418A); assay: Pyruvate carboxylation inhibition assay with CT domain inhibitors; type: biochemical; conditions: for change of inhibition in the presence of acetyl-CoA: 500 μM acetyl-CoA
[4] = system: SaPC; conditions: cited from earlier work
[5] = molecular target: T3, K46A SaPC (Staphylococcus aureus, UniProt A0A0H3JRU9, K46A); assay: Pyruvate carboxylation assay; type: biochemical; conditions: K46A SaPC; for ratio (Ka CoA / Ka acetyl-CoA): discrimination of acetyl-CoA over CoA
[6] = molecular target: T4, R21A SaPC (Staphylococcus aureus, UniProt A0A0H3JRU9, R21A); assay: Pyruvate carboxylation assay; type: biochemical; conditions: R21A SaPC; for ratio (Ka CoA / Ka acetyl-CoA): discrimination of acetyl-CoA over CoA
[7] = molecular target: T2, E418A SaPC; assay: Pyruvate carboxylation assay; type: biochemical
[8] = molecular target: T3, K46A SaPC; assay: ADP phosphorylation assay; type: biochemical; conditions: up to 1 mM acetyl-CoA
[9] = molecular target: T1, WT SaPC; assay: ADP phosphorylation assay; type: biochemical
[10] = molecular target: T4, R21A SaPC; assay: ADP phosphorylation assay; type: biochemical; conditions: up to 1 mM acetyl-CoA
[11] = system: PC; conditions: cited from earlier work
[12] = molecular target: K411A SaPC (Staphylococcus aureus, UniProt A0A0H3JRU9, K411A); assay: Pyruvate carboxylation assay; type: biochemical; conditions: K411A SaPC
[13] = molecular target: T2, E418A SaPC; assay: ADP phosphorylation assay; type: biochemical; conditions: up to 1 mM acetyl-CoA
[14] = molecular target: ΔBCΔBCCP SaPC (Staphylococcus aureus (strain Mu50 / ATCC 700699)); assay: SEC
[15] = molecular target: the molecule itself; assay: SEC
[16] = Acyl-CoA + 20 mM L-aspartate, Table 1
[17] = Acyl-CoA alone, Table 1, fit to Equation 1 (3′5′ diphosphoadenosine: Equation 2)
[18] = up to 100 mM, nonspecific inhibition above 100 mM

N[C@@H](CCC(=O)O)C(=O)O [L-glutamate]
concentration at which pyruvate carboxylation is inhibited ([1]; WT SaPC, nonspecific effect (Figure S5)): exceeding 100 mM

CC(=O)CCCNC(=O)CCNC(=O)[C@H](O)C(C)(C)COP(=O)(O)OP(=O)(O)OC[C@H]1O[C@@H](n2cnc3c(N)ncnc32)[C@H](O)[C@@H]1OP(=O)(O)O [Acetyl-carba(dethia)-CoA, acetyl-carba(dethia)-CoA]
Ka (apparent activation constant) [1, 16]: 190 ± 10 µM
h (Hill coefficient) [1, 16]: 3.1 ± 0.6
h (Hill coefficient) ([1]; Acyl-CoA alone, Table 1): 1.5 ± 0.2
Ka (apparent activation constant) [1, 17]: 53 ± 4 µM
increase of apparent Ka in the presence of L-aspartate ([1]; WT SaPC): ~ 4 fold

O=C(O)C(=O)Cc1ccccc1 [phenylpyruvate]
change of potency in the presence of acetyl-CoA [2]: significantly reduced potency
inhibition of pyruvate carboxylation [3]: inhibited
change of inhibition in the presence of acetyl-CoA [3]: unchanged

O=C(O)C(O)=Cc1ccc2ccccc2n1 [2-hydroxy-3-(quinoline-2-yl)propenoic acid]
change of potency in the presence of acetyl-CoA [2]: significantly reduced potency
inhibition of pyruvate carboxylation [3]: inhibited
change of inhibition in the presence of acetyl-CoA [3]: unchanged

N[C@@H](CC(=O)O)C(=O)O [L-aspartate]
decrease of kcat in the presence of inhibitor [4]: 2-5 fold
inhibition of pyruvate carboxylation [5, 18]: not inhibited
inhibition of pyruvate carboxylation [6, 18]: not inhibited
inhibition of pyruvate carboxylation [7, 18]: not inhibited

CC(=O)SCCNC(=O)CCNC(=O)[C@H](O)C(C)(C)COP(=O)(O)OP(=O)(O)OC[C@H]1O[C@@H](n2cnc3c(N)ncnc32)[C@H](O)[C@@H]1OP(=O)(O)O [Acetyl-CoA]
activation of ADP phosphorylation [8]: unable to be activated
greater affinity than CoA [4]: ~ 100 fold
increase of binding affinity by the acetyl moiety [4]: ~ 80 fold
increase of kcat in the presence of activator [4]: 5-10 fold
Ka (apparent activation constant) ([9]; WT SaPC, ADP phosphorylation by carbamoyl phosphate): 15 ± 6 µM
concentration giving slight inhibition of ADP phosphorylation ([9]; in all cases, including WT (Figure S4)): greater than 4 mM
Ka (apparent activation constant) [5]: 340 ± 30 µM
ratio (Ka CoA / Ka acetyl-CoA) [5]: 4
ratio (Ka CoA / Ka acetyl-CoA) ([5]; listed as acetyl-CoA): 4 – 5
Ka (apparent activation constant) [1, 16]: 4.1 ± 0.3 µM
h (Hill coefficient) [1, 16]: 3.3 ± 0.6
h (Hill coefficient) ([1]; Acyl-CoA alone, Table 1): 1.5 ± 0.1
Ka (apparent activation constant) [1, 17]: 1.5 ± 0.1 µM
increase of apparent Ka in the presence of L-aspartate ([1]; WT SaPC): ~ 4 fold
Ka (apparent activation constant) ([1]; WT SaPC, Table 2 series): 1.5 ± 0.1 µM
ratio (Ka CoA / Ka acetyl-CoA) ([1]; WT SaPC): 33
ratio (Ka CoA / Ka acetyl-CoA) ([1]; WT SaPC, listed as acetyl-CoA): ~ 30
activation of ADP phosphorylation [10]: unable to be activated
Ka (apparent activation constant) [6]: 340 ± 50 µM
ratio (Ka CoA / Ka acetyl-CoA) [6]: 5
ratio (Ka CoA / Ka acetyl-CoA) ([6]; listed as acetyl-CoA): 4 – 5
increase of kcat in the presence of activator ([11]; depends on the organism): up to 35 fold
Ka (apparent activation constant) [12]: 5.8 ± 0.2 µM
ratio (Ka CoA / Ka acetyl-CoA) ([12]; discrimination of acetyl-CoA over CoA): 17
activation of pyruvate carboxylation ([7]; up to 4 mM acetyl-CoA and 30 mM CoA): unresponsive to activation
activation of ADP phosphorylation [13]: unable to be activated

CC(=O)NCCNC(=O)CCNC(=O)[C@H](O)C(C)(C)COP(=O)(O)OP(=O)(O)OC[C@H]1O[C@@H](n2cnc3c(N)ncnc32)[C@H](O)[C@@H]1OP(=O)(O)O [Acetyl-aza(dethia)-CoA, acetyl-aza(dethia)-CoA]
h (Hill coefficient) ([1]; Acyl-CoA alone, Table 1): 1.3 ± 0.4
Ka (apparent activation constant) [1, 17]: 2500 ± 1000 µM

Nc1ncnc2c1ncn2[C@@H]1O[C@H](COP(=O)(O)O)[C@@H](OP(=O)(O)O)[C@H]1O [3′5′ diphosphoadenosine, 3’5’-diphosphoadenosine]
h (Hill coefficient) ([1]; Acyl-CoA alone, Table 1): 1.6 ± 0.7
Ka (apparent activation constant) [1, 17]: 5900 ± 3100 µM
concentration range in which SaPC is activated ([1]; WT SaPC (Figure S2)): up to 7 mM
concentration at which inhibitory ([1]; WT SaPC (Figure S2), attributed to competition with ATP in BC domain): greater than 7 mM
estimated apparent Ka ([1]; WT SaPC, fit to Equation 2, Ki fixed at 5 mM): ~ 5.9 mM

CC(=O)OCCNC(=O)CCNC(=O)[C@H](O)C(C)(C)COP(=O)(O)OP(=O)(O)OC[C@H]1O[C@@H](n2cnc3c(N)ncnc32)[C@H](O)[C@@H]1OP(=O)(O)O [Acetyl-oxa(dethia)-CoA, acetyl-oxa(dethia)-CoA]
Ka (apparent activation constant) [1, 16]: 270 ± 20 µM
h (Hill coefficient) [1, 16]: 3.3 ± 0.7
h (Hill coefficient) ([1]; Acyl-CoA alone, Table 1): 1.5 ± 0.3
Ka (apparent activation constant) [1, 17]: 73 ± 11 µM
increase of apparent Ka in the presence of L-aspartate ([1]; WT SaPC): ~ 4 fold

CC(=O)SCCNC(=O)CCNC(=O)[C@H](O)C(C)(C)CO [acetylpantetheine]
binding and activation of PC ([11]; lacks the nucleotidyl portion): binds to but does not activate PC

ΔBCΔBCCP SaPC (domain or fragment)
stoichiometry N [14]: 2

B1: Staphylococcus aureus pyruvate carboxylase, wild type (enzyme)
chain: MKQIKKLLVANRGEIAIRIFRAAAELDISTVAIYSNEDKSSLHRYKADESYLVGSDLGPAESYLNIERIIDVAKQANVDAIHPGYGFLSENEQFARRCAEEGIKFIGPHLEHLDMFGDKVKARTTAIKADLPVIPGTDGPIKSYELAKEFAEEAGFPLMIKATSGGGGKGMRIVREESELEDAFHRAKSEAEKSFGNSEVYIERYIDNPKHIEVQVIGDEHGNIVHLFERDCSVQRRHQKVVEVAPSVGLSPTLRQRICDAAIQLMENIKYVNAGTVEFLVSGDEFFFIEVNPRVQVEHTITEMVTGIDIVKTQILVAAGADLFGEEINMPQQKDITTLGYAIQCRITTEDPLNDFMPDTGTIIAYRSSGGFGVRLDAGDGFQGAEISPYYDSLLVKLSTHAISFKQAEEKMVRSLREMRIRGVKTNIPFLINVMKNKKFTSGDYTTKFIEETPELFDIQPSLDRGTKTLEYIGNVTINGFPNVEKRPKPDYELASIPTVSSSKIASFSGTKQLLDEVGPKGVAEWVKKQDDVLLTDTTFRDAHQSLLATRVRTKDMINIASKTADVFKDGFSLEMWGGATFDVAYNFLKENPWERLERLRKAIPNVLFQMLLRASNAVGYKNYPDNVIHKFVQESAKAGIDVFRIFDSLNWVDQMKVANEAVQEAGKISEGTICYTGDILNPERSNIYTLEYYVKLAKELEREGFHILAIKDMAGLLKPKAAYELIGELKSAVDLPIHLHTHDTSGNGLLTYKQAIDAGVDIIDTAVASMSGLTSQPSANSLYYALNGFPRHLRTDIEGMESLSHYWSTVRTYYSDFESDIKSPNTEIYQHEMPGGQYSNLSQQAKSLGLGERFDEVKDMYRRVNFLFGDIVKVTPSSKVVGDMALYMVQNDLDEQSVITDGYKLDFPESVVSFFKGEIGQPVNGFNKDLQAVILKGQEALTARPGEYLEPVDFEKVRELLEEEQQGPVTEQDIISYVLYPKVYEQYIQTRNQYGNLSLLDTPTFFFGMRNGETVEIEIDKGKRLIIKLETISEPDENGNRTIYYAMNGQARRIYIKDENVHTNANVKPKADKSNPSHIGAQMPGSVTEVKVSVGETVKANQPLLITEAMKMETTIQAPFDGVIKQVTVNNGDTIATGDLLIEIEKATD
modifications: biotin, covalently tethered to the BCCP domain (co-expressed with BirA to ensure complete biotinylation; residue not stated)
stoichiometry N [15]: 4

B2: R21A SaPC (enzyme)
chain: B1 chain with R21A
modifications: biotin, covalently tethered to the BCCP domain (co-expressed with BirA to ensure complete biotinylation; residue not stated)
stoichiometry N [15]: 4

B3: K46A SaPC (enzyme)
chain: B1 chain with K46A
modifications: biotin, covalently tethered to the BCCP domain (co-expressed with BirA to ensure complete biotinylation; residue not stated)
stoichiometry N [15]: 4

B4: E418A SaPC (enzyme)
chain: B1 chain with E418A
modifications: biotin, covalently tethered to the BCCP domain (co-expressed with BirA to ensure complete biotinylation; residue not stated)
stoichiometry N [15]: 4
